# Compound activity from PubChem.
# XBP1 UPR activ = activators of adaptive XBP1 UPR arm, primary screen, cell-based, CHO-XBP1 luciferase reporter, luminescence, uHTS | IRE1-XBP1 UPR activation; percent of tunicamycin response, DMSO as zero | actives 0.33% (n = 330,000) | activation, % at 20 µM;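 active = versus positive control, 20 µM dose yields 30% or more activation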
#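 Assay system: IRE1-XBP1 luciferase reporter CHO line. Input: 1000 cells/well. Buffer or medium: F12 with 10% serum. Doses: 20 µM, 1% DMSO. Times: overnight seeding at 37 °C, 6 h compound treatment at 37 °C. Technique: Steady-Glo luciferase glow luminescence, 10 min after reagent addition.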
# CHOP UPR activ = activators of apoptotic CHOP UPR arm, primary screen, cell-based, CHO-CHOP luciferase reporter, luminescence, uHTS; AID 449763, 2010; UPR activation; percent of tunicamycin response over DMSO baseline; actives 0.34% (n = 330,000); activation, % at 10 µM;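 active = at 10 µM dose, activation of 40% or more, normalized to positive control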
#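 Evaluation: % reporter activation, DMSO baseline versus tunicamycin full activation; System: CHO-CHOP luciferase reporter cell line; Input: 500 cells/well; Incubation: 6 h compound treatment, 37 °C; Measured by: Steady-Glo luciferase luminescence; Dosing: one dose, 10 µM in 0.5% DMSO; Buffer or medium: F12 medium, 10% FBS; Benchmarks: positive tunicamycin 10 µg/mL, negative DMSO alone.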
# V-ATPase pHluor = regulators of yeast V-ATPase proton pumping, primary screen, pHLuorin cytosolic pH fluorescence; S. cerevisiae; response, % at 10 µM; actives 0.37% (n = 350,000); in the data active = response mostly above about 7.3%, no sharp cut-off; inactive = mostly below about 5.4%; also: actives read high
# CHOP inhibitor = inhibitors of CHOP promoter induction, primary screen, cell-based, unfolded protein response, luciferase reporter; CHO-K1 CHOP-promoter luciferase, tunicamycin-induced, 15-18 h; inhibition, % at 10 µM; actives 3.8% (n = 220,000); AID 2732, 2010;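 active = compounds that reduced the stress-induced luciferase reporter signal by more than about 70% of percent inhibition, limit read from the data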
# TbMetRS inhib = T. brucei MetRS inhibitors, primary screen, biochemical, luminescence; methionyl-tRNA synthetase (Trypanosoma brucei brucei); inhibition, % at 11.9 µM; purified T. brucei MetRS, ATP depletion, Kinase-Glo luminescence; actives 0.4% (n = 360,000);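 active = inhibition above a per-plate cutoff of the control wells' mean inhibition plus 3 SD, cut at about 5.5% in these data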
#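 Test system – parasite MetRS enzyme · Reagent – substrates ATP, L-methionine and bulk Escherichia coli tRNA · Doses – 11.9 µM compound single dose, 0.9% DMSO · Times – 15 min enzyme-compound preincubation, 2 h reaction, 10 min detection, 25 °C · Signal – Kinase-Glo luminescence, ATP depletion format · Controls – DMSO-only wells as low control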
# A number is an active result; 0 = inactive; - = not tested or not shown. The full list was thinned out, with hits kept by preference.
SMILES,XBP1 UPR activ,CHOP UPR activ,V-ATPase pHluor,CHOP inhibitor,TbMetRS inhib
C#Cc1ccc(NC(=O)C2(C)CCN2C(=O)Cc2ccc(C(C)C)cc2)cc1 (stereo not drawn),-,-,-,-,0
CCCCn1c(=O)[nH]c(=O)c2c1nc(-c1ccc(OC)c(Br)c1)n2CC(C)C,0,0,0,-,0
CCc1cc(Cn2nc(-c3ccccc3)cc2C(=O)NCc2cccc(C(F)(F)F)c2)on1,0,0,0,-,0
CCCC(=O)c1ccc(N2CCN(C(=O)c3ccccc3Br)CC2)c(F)c1,0,0,0,74,0
O=C(Nc1ccccc1)N1CCCC(c2nc(-c3ccc(F)cc3)no2)C1 (stereo not drawn),0,0,0,0,0
COc1cc2c(cc1NC(=O)CSc1nc3ccccc3[nH]1)oc1ccccc12,0,0,0,95,0
COc1ccc(CC(=O)Nc2cccc(S(=O)(=O)N3CCCCCC3)c2)cc1OC,-,-,0,71,0
CCc1ccc(-c2csc(-c3c[nH]c4ccccc34)n2)cc1,0,0,0,86.4,0
CCCCCCCC(=O)NN=C1CCN(Cc2ccccc2)CC1,0,0,0,0,0
Cc1ccccc1-c1cc2nc(NCCN3CCNC3=O)n(C)c(=O)c2s1,-,-,-,-,0
O=C(C/C=N\OCc1ccc(Cl)cc1Cl)Nc1ccccc1,0,0,0,0,0
CCCC(=O)c1ccc(N2CCN(C(=O)c3ccc(Br)cc3)CC2)c(F)c1,0,0,0,73,0
Cc1ccc(C2(C)NC(=O)N(CC(=O)Nc3ccc(-c4nc5ccc(C)cc5s4)cc3)C2=O)cc1 (stereo not drawn),0,0,0,73,0
O=C(CNC(=O)c1sc2ccccc2c1Cl)NCc1ccc(F)cc1,0,0,18,-,0
CCOc1ccc(-c2noc(CCC(=O)O)n2)cc1,0,0,0,84.7,0
O=C(CN1/C(=C(/O)c2ccccc2)C(=O)c2ccccc2S1(=O)=O)c1ccccc1,0,0,0,96,0
O=C1CC(c2ccccc2)=Nc2ccccc2N1Cc1ccccc1,0,0,0,0,0
CCCS(=O)(=O)NC(=O)C1(C)CCN(C(=O)C2(c3ccc(Cl)cc3)CCCC2)C1 (stereo not drawn),-,-,-,-,0
O=C(Cn1ncc2c1-c1ccccc1OC2)N1CCN(Cc2ccc3c(c2)OCO3)CC1,0,0,0,77,0
C[C@]12CCC(=O)CC1=CCC1C3CC=C(C#N)[C@@]3(C)CC[C@@]12O (stereo partly drawn),0,0,71.4,-,0
CC1(C)CC(NC(=O)C2CCN(S(=O)(=O)c3ccc(Cl)c(C(F)(F)F)c3)CC2)CC(C)(C)N1,-,-,0,-,0
FC(F)(F)c1ccc(/C=N/n2c(C3CCCCC3)n[nH]c2=S)cc1,0,0,0,-,0
CCNC(=O)CSc1nnc(-c2ccccc2Br)n1-c1cccc(C(F)(F)F)c1,0,0,0,0,0
O=C(CCc1ccccc1)Nc1cccc(NC(=O)CCc2ccccc2)c1,0,0,0,72,0
Cc1cc(S(=O)(=O)ON2C(=O)c3ccccc3C2=O)ccc1F,-,-,11,-,0
SMILES,XBP1 UPR activ,CHOP UPR activ,V-ATPase pHluor,CHOP inhibitor,TbMetRS inhib
Cc1ccc(S(=O)(=O)c2c(C)nn(-c3ccccc3)c2OC(=O)c2ccco2)cc1,0,0,0,103,0
COc1cccc(/C=N/Nc2cc(-n3nc(C)cc3-c3ccccc3)ncn2)c1O,0,0,0,92,0
O=C(Cn1c(=O)oc2cc(S(=O)(=O)N3CCOCC3)ccc21)N1CCc2ccccc2C1,0,0,0,0,0
Cc1cccc(C(=O)NC(=S)NNC(=O)c2ccccc2Cl)c1,0,0,0,86,0
COc1ccc(-c2nc(-c3ccccn3)no2)cc1,0,0,0,100.7,0
CCOc1cc(CNCCO)cc(Br)c1OCc1ccccc1Cl,0,0,0,85.4,0
Cc1ccc(S(=O)(=O)N2[C@@H](CO)CO[C@H]2CC(=O)c2ccc(F)cc2)cc1,-,-,-,-,0
CCOc1ccc(NC(=O)NCC2CCN(c3ccc(OC)cc3)C2)cc1 (stereo not drawn),0,0,0,76,0
CCn1c(=O)c(C(=O)NNS(=O)(=O)c2ccc(Cl)cc2)c(O)c2ccccc21,0,0,0,84,0
CC(NC(=S)Nc1ccc(OC(F)F)c(Cl)c1)C(C)(C)C (stereo not drawn),0,0,0,0,0
CC/C(=N/OC(=O)c1cccc(C)c1)C(=O)c1cccs1,0,0,0,75.1,0
O=S1(=O)CC(N2CCCCC2)CN1Cc1cn(Cc2ccc(C(F)(F)F)cc2)nn1 (stereo not drawn),-,-,-,-,0
O=C(CSc1nc2ccccc2c(=O)n1-c1ccccc1)c1c[nH]c2ccccc12,0,0,0,76,0
CCOC(=O)c1c(Cc2ccccc2)c[nH]c1C,0,0,0,0,0
COc1cccc(C2NC(=O)c3sc(=S)n(-c4ccccc4)c3N2)c1 (stereo not drawn),0,0,0,0,0
CN(C(=O)COC(=O)c1cc(-c2ccc(Cl)s2)nc2ccccc12)C1CCS(=O)(=O)C1 (stereo not drawn),0,0,12,0,0
CCCCN1C(=O)C(=O)N(c2ccccc2)C1=S,0,0,8.8,0,0
NC(=O)NC(CC(=O)NCc1ccc2c(c1)OCO2)c1ccccc1Cl (stereo not drawn),0,0,0,-,0
CC(C)Oc1cc2oc(=O)c3c(c2cc1Cl)CCC3,0,0,0,82,0
CCOc1ccc(CCNC(=O)CSc2n[nH]c(N)n2)cc1OCC,0,0,0,-,0
O=C(CC(=O)c1cc(Cl)ccc1O)c1ccccc1,0,0,0,110,0
CCOc1ccc(/C=C/C(=O)c2cc(Br)ccc(=O)c2O)cc1,-,-,0,90.7,0
CC(C)CCNc1ncnc2c1nnn2Cc1ccccc1Cl,0,0,0,79,0
O=C(N/N=C/c1ccc([N+](=O)[O-])o1)c1cn(-c2ccccc2)nc1-c1ccccc1,0,0,0,94.9,0
CC(C)C(NC(=S)Nc1ccccc1)C(=O)O (stereo not drawn),0,0,0,0,0
CC(C)CCNC(=O)CCCn1c(=O)[nH]c2ccc(Br)cc2c1=O,0,0,0,0,0
CCC(c1nnnn1-c1ccc2c(c1)OCCO2)N1CCN(CC)CC1 (stereo not drawn),-,-,-,-,0
O=C(Nc1ccc(OC(F)F)c(Cl)c1)C(c1ccccc1)c1ccccc1,0,0,0,70.2,0
C/C(=N/OC(=O)c1ccc(C)cc1)c1cccs1,0,0,0,0,0
COc1ccccc1C(=O)O/N=C(\N)c1ccccc1Cl,0,0,0,0,0
